Compound activity from PubChem.
Mdm2 ligase inh: Mdm2 E3 ligase (human) inhibition | Q00987 | cell-based MDM2 ubiquitination luciferase reporter, 2 h; 0 = plate control, 100 = twice control, blank-subtracted | signal enhancement, % at 5 µM | AID 1230 | hit rate 0.11% among 210,000;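 active = signal enhancement of 30% or more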;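 also: luminescence tracks abundance of the self-degrading MDM2-luciferase fusion protein; higher signal means inhibition of MDM2 E3 ligase activity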
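Test system: stable mammalian line carrying autodegrading MDM2–luciferase fusion reporter; quantity: 2000 cells in each well; times: 4 h cell settling then 2 h compound exposure, 37 °C; detection: luminescence with SteadyLite reagent, 15 min at room temperature; evaluation: percent signal gain over controls, blank-subtracted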
UPR CHOP act: apoptotic UPR (CHOP) activation; hit rate 0.34% among 330,000; CHO-CHOP luciferase reporter, luminescence; percent of tunicamycin response over DMSO baseline; activation, % at 10 µM;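 active = at 10 µM dose, activation of 40% or more, normalized to positive control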
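System: CHO CHOP reporter cells. Amount: 500 cells per well. Buffer or medium: F12 medium, 10% FBS. Compound dosing: one dose, 10 µM in 0.5% DMSO. Incubation: 6 h compound exposure at 37 °C after overnight seeding. Technique: Steady-Glo luciferase luminescence. Benchmarks: tunicamycin and DMSO controls.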
Dynein cargo inh: blocks dynein driven cargo transport along microtubules | 3617.4 mouse cells, GR-EGFP nuclear translocation imaging; test concentration mostly 20 µM; stimulated with dexamethasone, 1 µM; active compounds read low | hit rate 0.47% among 220,000 | z-score, hits read low | AID 1381;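 active = plate z-score of nuclear minus cytoplasmic receptor signal below a set negative limit, without overly bright fluorescence or cell loss, cut at about -3.5 in these data, passing the limit was not always enough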;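 also: z-score of nuclear minus cytoplasmic ring GR-EGFP intensity difference per well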
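Also added: dexamethasone, 1.0 µM final. Medium: tet-free, stripped-serum medium. Detection: fixed, Hoechst-stained cells imaged at 10x for EGFP. Read-out: nuclear-to-cytoplasmic GR-EGFP distribution per well. Times: induction 48 h, compound 1 h, agonist 30 min.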
Beta2AR agonist: human beta-2 adrenergic receptor agonism by FAP. P07550. Am2.2-beta2AR cells, FAP receptor internalization, flow cytometry. response, % (test concentration not listed). hit rate 0.43% among 340,000;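 active = response above a set limit, near 3 SD of response in nonfluorescent compounds, cut at about 42% in these data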
Target sequence (P07550 whole entry, looked up): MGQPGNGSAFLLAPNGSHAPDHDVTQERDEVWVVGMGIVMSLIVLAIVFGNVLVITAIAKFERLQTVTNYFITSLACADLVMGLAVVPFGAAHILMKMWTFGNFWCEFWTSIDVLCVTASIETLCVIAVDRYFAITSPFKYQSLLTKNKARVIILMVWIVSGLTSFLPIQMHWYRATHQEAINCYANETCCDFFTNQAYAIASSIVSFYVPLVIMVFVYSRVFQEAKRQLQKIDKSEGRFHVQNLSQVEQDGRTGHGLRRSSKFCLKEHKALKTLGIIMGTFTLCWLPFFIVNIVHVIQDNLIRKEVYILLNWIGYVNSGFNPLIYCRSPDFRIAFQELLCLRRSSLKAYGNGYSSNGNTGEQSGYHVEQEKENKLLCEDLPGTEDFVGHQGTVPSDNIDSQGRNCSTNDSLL
UPR XBP1 act: adaptive UPR (XBP1) activation | CHO-XBP1 luciferase reporter, IRE1-XBP1 UPR activation, luminescence; percent of tunicamycin response, DMSO as zero | activation, % at 20 µM | hit rate 0.33% among 330,000;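 active = versus positive control, 20 µM dose yields 30% or more activation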
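Material: CHO-XBP1 cells stably carrying IRE1-XBP1-driven luciferase reporter | Medium: F12 with 10% serum | Compound dosing: 20 µM single concentration, DMSO 1% | Incubation: Overnight seeding at 37 °C, 6 h compound treatment at 37 °C | Detection: Steady-Glo luminescence read | Read-out basis: % activation of reporter signal versus tunicamycin and DMSO controls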
Mdm2 MdmX PPI: human Mdm2/MdmX binding inhibition; O15151+Q00987; SaOS-2 split-luciferase Mdm2/MdmX complementation, luminescence; inhibition, % at 8 µM; hit rate 3% among 330,000; AID 485346;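 active = inhibition of at least 50% at 8 µM in the primary screen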
Dynein inh conf: dynein cargo transport inhibition, confirmation | shares compounds with Dynein cargo inh | 3617.4 GR-EGFP nuclear translocation imaging, dexamethasone-induced | calls only at 20 µM | hit rate 69% among 1,000 | AID 463116;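 active = inhibition of receptor movement into the nucleus at or above a set limit in both runs, with normal cell brightness and cell count; inconclusive = limit reached in only one run, brightness and count normal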;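 also: dexamethasone at 1 µM final in well for 30 min; nuclear minus cytoplasmic GR-EGFP mean intensity difference in channel 2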
Hits are given with their value; n = inactive; u = inconclusive; x = not tested or not shown; + = active, no number. Shown are actives, neighbours in structure and some others; about 3.7% of the full set was active somewhere.

SMILES	Mdm2 ligase inh	UPR CHOP act	Dynein cargo inh	Beta2AR agonist	UPR XBP1 act	Mdm2 MdmX PPI	Dynein inh conf
COc1cccc(C2CC3C(=O)C=CC2N3Cc2ccccc2)c1 (centres undefined)	n	n	-3.78	n	n	n	+
COc1cc(O)c(C(=O)O)c(-c2cc(O)c(O)cc2C)c1	n	n	n	n	n	n	x
COc1ccccc1/C=C1/C(=N/O)C2CCN1CC2	n	n	n	n	n	n	x
Cc1ccc(/C=C2/C(=O)NC(=O)N(Cc3ccc(F)cc3)C2=O)o1	n	n	n	x	n	n	x
Cc1ccc(N2C(=O)NC(=O)/C(=C\C=C\c3ccco3)C2=O)cc1C	53.0	x	-5.65	59.9	x	x	+
COC(=O)C1=C(c2ccc(S(C)(=O)=O)cc2)C[C@@H]2CC[C@H]1N2C(=O)NCc1ccc(C(F)(F)F)cc1	x	n	x	n	n	n	x
O=C1NC(=O)N(Cc2ccco2)C(=O)/C1=C/C=C/c1ccco1	x	n	-3.79	84.9	n	n	u
CN1C(=O)/C(=C/c2ccc(Cl)s2)C(=O)NC1=S	x	x	x	n	x	x	x
O=C1NC(=O)N(c2ccc3c(c2)OCO3)C(=O)/C1=C/c1cccs1	n	n	n	44.5	n	n	x
C=CCN1C(=O)NC(=O)/C(=C/C=C/c2ccccc2)C1=O	n	x	-4.88	74.6	x	x	+
Cc1nonc1OCCNCCNc1ccc([N+](=O)[O-])c2cccnc12	n	n	n	n	n	n	x
Cc1ccc(C2C(=O)NC(=O)NC2=O)cc1	x	n	x	n	n	n	x
O=C(CF)NC(NC(=S)Nc1ccccc1O)C(Cl)(Cl)Cl (centres undefined)	n	n	n	n	n	n	x
CCCCCCC(=O)c1c(O)n(-c2ccccc2OC)c(=O)[nH]c1=O	n	n	n	n	n	n	x
O=C1NC(=O)N(CCc2ccc(F)cc2)C(=O)/C1=C\C=C\c1ccccc1	49.7	x	-4.08	n	x	x	+
Cc1ccsc1/C=C1\C(=O)NC(=S)N(C)C1=O	x	175.8	x	55.1	n	n	x
O=S(=O)(c1ccccc1)N1CCN2CCCC2C1 (centres undefined)	x	n	x	n	n	n	x
CCN(CCCl)c1cc(CN(C)C)cc(NC(=O)c2ccc(C(=O)Nc3cc(CN(C)C)cc(N(CC)CCCl)c3)cc2)c1	x	x	x	46.7	x	x	x
COc1ccccc1NC1(C#N)CCCCC1	n	n	n	n	n	n	x
CC1(C)C(c2ccccc2)=NC(c2cccnc2)N1O (centres undefined)	n	n	n	n	n	n	x
COc1cc2[nH]c(C(=O)N3CCC4(CC3)OCCO4)cc2c(OC)c1OC	x	n	x	n	n	n	x
Cc1nn(Cc2ccccc2)c(C)c1C=C1C(=O)NC(=S)NC1=O	n	n	-4.68	n	n	n	n
COc1ccc(Cl)cc1N=Cc1c(O)n(C)c(=O)n(C)c1=O	x	n	x	57.1	n	n	x
CCN(CC)c1ccc(/C=N/c2sc3c(c2C#N)C2CCN3CC2)c(O)c1	n	x	n	n	x	x	+
C[N+]12CCC(CC1)C(C(O)(c1ccccc1)c1cccs1)C2 (centres undefined)	n	n	n	n	n	n	x
SMILES	Mdm2 ligase inh	UPR CHOP act	Dynein cargo inh	Beta2AR agonist	UPR XBP1 act	Mdm2 MdmX PPI	Dynein inh conf
CN(C)c1ccc(/C=C2/C(=O)NC(=O)N(CCc3ccc(F)cc3)C2=O)cc1	n	n	n	n	n	n	x
C=CCn1c(O)c(C=NCCN2CCOCC2)c(=O)[nH]c1=S	n	n	n	n	n	n	x
Cc1cccc(N2C(=O)NC(=O)/C(=C\C=C\c3ccco3)C2=O)c1	n	n	-4.96	69.2	n	n	+
CN1C(=O)/C(=C/C=C/c2ccco2)C(=O)NC1=S	n	n	n	58.1	n	n	x
CN1CCN(c2ccc(S(C)(=O)=O)cc2[N+](=O)[O-])CC1	n	n	n	n	n	n	x
COc1ccc(OC)c(N2C(=O)/C(=C/c3ccco3)C(=O)NC2=S)c1	x	n	x	x	n	n	x
CCN1C(=O)/C(=C\c2ccc([N+](=O)[O-])s2)C(=O)NC1=S	n	x	-4.7	x	x	x	x
O=c1c2ccccc2nc(-c2ccccc2)n1-c1cccc(O)c1	n	n	n	n	n	n	x
CNc1cc(Cl)c2nonc2c1[N+](=O)[O-]	n	x	-6.95	106.0	x	x	u
O=C1NC(=O)N(c2ccc3c(c2)OCO3)C(=O)/C1=C/c1ccsc1	n	n	n	n	n	n	x
COC(=O)C1=C(C(=O)OC)SC2(S1)C(C(=O)OC)=C(C(=O)OC)Sc1c2ssc1=O	x	x	x	57.5	x	x	x
O=c1[nH]c(=S)[nH]c(O)c1C(c1ccccn1)c1c(O)[nH]c(=S)[nH]c1=O	n	n	n	n	n	n	x
Cc1ccc(/C=C2\C(=O)NC(=S)N(c3cccc(F)c3)C2=O)o1	x	n	x	49.8	n	n	x
Cc1ccc(N2C(=O)NC(=O)/C(=C\C=C\c3ccco3)C2=O)cc1	x	n	-5.06	68.6	n	n	+
COc1ccc(OC)c(N2C(=O)NC(=O)/C(=C/c3ccc([N+](=O)[O-])s3)C2=O)c1	n	n	-5.34	n	n	n	+
N#CC(C#N)=Cc1ccc(C=C(C#N)C#N)cc1	n	x	-4.3	n	x	x	u
Cc1ccc(-c2nc3ccccc3c(=O)n2-c2cccnc2)cc1	34.4	n	n	n	n	n	x
COc1cccc(-c2nn(Cc3ccccc3)cc2C(=O)O)c1	x	n	x	n	n	n	x
Cc1cc(N2CCCC2)ccc1C=C(C#N)C#N	n	n	n	n	n	n	x
CC1=CC(C)CC(C)OC(=O)CC(c2ccc(O)cc2)NC(=O)C(Cc2c(Br)[nH]c3ccccc23)N(C)C(=O)C(C)NC(=O)C(C)C1 (centres undefined)	x	x	x	49.8	x	x	x
CN1CCN(c2ccc([N+](=O)[O-])c3no[n+]([O-])c23)CC1	x	x	-4.68	n	x	x	n
O=C1NC(=O)C(=Cc2ccc(-c3ccc(F)cc3O)o2)C(=O)N1	x	n	x	42.4	n	n	x
COC(=O)C1=C(c2ccc(OCc3ccccc3)cc2)C[C@@H]2CC[C@H]1N2C(=O)NCc1ccc([N+](=O)[O-])cc1	x	n	x	n	n	n	x
COc1cc2c(cc1OC)C13CCN4CC5=CCOC6CC(=O)N2C1C6C5C3C4 (centres undefined) (tested in a mixture with another compound)	x	x	x	n	x	x	x
CC(C)(O)/C=C/C(=O)C(C)(O)C1C(O)CC2(C)C3CC=C4C(C=C(O)C(=O)C4(C)C)C3(C)C(=O)CC12C (centres undefined)	x	x	x	42.5	x	x	x
Cc1ccc(/C=C2\C(=O)NC(=O)N(Cc3ccccc3Cl)C2=O)o1	n	n	n	59.2	n	n	x
O=P(OCC(F)(F)C(F)F)(N1CCCCC1)N1CCCCC1	n	n	n	n	n	n	x
